In test [1] the test system is Trypanosoma brucei brucei. The experiment in a line: Activity against Trypanosoma brucei brucei STIB795 in infected NMRI mouse at 20 mg/kg, ip. Also noted: dose 20 mg/kg. The format is functional, organism-based. Summed up:
(§1)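 Mice infected ip with 1 × 10^5 (STIB 795) or 2 × 10^4 (STIB 900) bloodstream forms, in groups of four. Dosed ip once daily on days 3–6, with an untreated control group. Parasitemia checked every second day to day 14, then twice weekly to day 60. Deaths recorded for mean survival time. Cured means surviving and aparasitemic at 60 days.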

Test [2] concerns Trypanosoma brucei brucei. In words: Antitrypanosomal activity against trypomastigotes of AT1 knockout Trypanosoma brucei brucei 427. It is filed as functional, organism-based.
Test [3] concerns Trypanosoma brucei brucei. The experiment in a line: Antitrypanosomal activity against trypomastigotes of AT1 wild type Trypanosoma brucei brucei 427. The format is functional, organism-based.
In another test the test system is Nucleic Acid. In words: Binding affinity to Trypanosoma brucei rhodesiense DNA. It is filed as nucleic-acid assay.
Test [4] relates to Trypanosoma brucei. In words: Activity against Trypanosoma brucei GVR35 in infected NMRI mouse at 40 mg/kg, ip. Also noted: dose 40 mg/kg. It is filed as functional, organism-based.
The subject of test [5] is Trypanosoma brucei. In words: Activity against Trypanosoma brucei GVR35 in infected NMRI mouse at 20 mg/kg, ip. It is filed as functional, organism-based. Also noted: dose 20 mg/kg.
Test [6] concerns Trypanosoma brucei rhodesiense. The experiment in a line: Activity against Trypanosoma brucei rhodesiense STIB900 in infected NMRI mouse at 20 mg/kg, ip. Also on record: dose 20 mg/kg. It is filed as functional, organism-based. Summed up: as §1
For test [7], the system named is Trypanosoma brucei brucei. In words: Activity against Trypanosoma brucei brucei STIB795 in infected NMRI mouse at 10 mg/kg, ip. It is filed as functional, organism-based. Also on record: dose 10 mg/kg. The procedure, abridged:
as §1

For 13 compounds, Activity and IC50 results are on record in ChEMBL document CHEMBL1148654, “DNA binding affinity of bisguanidine and bis(2-aminoimidazoline) derivatives with in vivo antitrypanosomal activity” (J Med Chem, 2006).

Activity calls are given as the source filed them. No cut-off for these calls is given here.

`N=C(N)Nc1ccc(Nc2ccc(NC(=N)N)cc2)cc1`: the outcome (in test [1]; in the test on Nucleic Acid) was Active. In addition, the IC50 in test [2] stood at 2.2 nM; in test [3], 3 nM.

Regarding `O=S(=O)(c1ccc(NC2=NCCN2)cc1)c1ccc(NC2=NCCN2)cc1`, the outcome with Nucleic Acid was inactive.

Take `CC(C)(C)OC(=O)N1CC[N+](C(=O)OC(C)(C)C)=C1Nc1ccc(Nc2ccc(NC3=[N+](C(=O)OC(C)(C)C)CCN3C(=O)OC(C)(C)C)cc2)cc1`: the result in test [1] was inactive.

In the case of `N=C(N)c1ccc(/N=N/Nc2ccc(C(=N)N)cc2)cc1`, the outcome in the test on Trypanosoma brucei [4] was inactive.

With `N=C(N)Nc1ccc(N2CCN(c3ccc(NC(=N)N)cc3)CC2)cc1`, in the test with Nucleic Acid, the result was Active.

Regarding `N=C(N)Nc1ccc(C(=O)c2ccc(NC(=N)N)cc2)cc1`, the result in the test with Nucleic Acid was Active.

As for `N=C(N)c1ccc(OCCCCCOc2ccc(C(=N)N)cc2)cc1`, the outcome with Nucleic Acid was Active.

Turning to `N=C(N)Nc1ccc(S(=O)(=O)c2ccc(NC(=N)N)cc2)cc1`, the result with Nucleic Acid was inactive.

As to `c1cc(Nc2ccc(NC3=NCCN3)cc2)ccc1NC1=NCCN1`, the outcome in the test with Trypanosoma brucei [5] was inactive. The result (in test [1]; in the test with Nucleic Acid; in test [6]) was Active. Also, the IC50 in test [2] is 162 nM; in test [3], 63.7 nM.

In the case of `c1cc(N2CCN(c3ccc(NC4=NCCN4)cc3)CC2)ccc1NC1=NCCN1`, the Activity entry in test [1] is “Toxic”. The outcome in the test on Nucleic Acid was Active.

Consider `N=C(N)Nc1ccc(CCCCCCCCc2ccc(NC(=N)N)cc2)cc1`, for which the outcome in test [7] was inactive.

Take `N=C(N)Nc1ccc(Cc2ccc(NC(=N)N)cc2)cc1`: in the test on Nucleic Acid, the outcome was Active.

Regarding `c1cc(NC2=NCCN2)ccc1Cc1ccc(NC2=NCCN2)cc1`, the result in the test on Nucleic Acid was Active.

Broadly, the IC50 is the midpoint of a concentration-inhibition curve.
